According to ChEMBL document CHEMBL4819122, “Novel 4-(piperazin-1-yl)quinolin-2(1H)-one bearing thiazoles with antiproliferative activity through VEGFR-2-TK inhibition” (Bioorg Med Chem, 2021):
The source made the active and inactive calls. The calls are words filed in the database; no cut-off is given here.

Legend:
[1] = system: OVCAR-4; assay: Cytotoxicity against human OVCAR-4 assessed as growth inhibition at 10 uM by NCI protocol relative to control; type: functional; details: read-out: GI
Procedure, shortened: (§1)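 Run by NCI as a single-dose screen at 10 μM across the sixty-cell-line panel, which covers nine human tumour tissue types. The read-out is percent growth inhibition of treated cells relative to untreated cells.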

[2] = system: CCRF-CEM; assay: Cytotoxicity against human CCRF-CEM assessed as growth inhibition at 10 uM by NCI protocol relative to control; type: functional; details: read-out: GI; procedure, shortened: as §1
[3] = system: NCI-H322M; assay: Cytotoxicity against human NCI-H322M assessed as growth inhibition at 10 uM by NCI protocol relative to control; type: functional; details: read-out: GI; procedure, shortened: as §1
[4] = system: SNB-19; assay: Cytotoxicity against human SNB-19 assessed as growth inhibition at 10 uM by NCI protocol relative to control; type: functional; details: read-out: GI
Procedure, shortened: (§2)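 Run by the NCI under its standard protocol: one dose of 10 μM against a sixty-line panel from nine human tumour tissues. Result given as percent growth inhibition of treated cells relative to untreated cells.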

[5] = system: SF-295; assay: Cytotoxicity against human SF-295 assessed as growth inhibition at 10 uM by NCI protocol relative to control; type: functional; details: read-out: GI; procedure, shortened: as §1
[6] = system: T47D; assay: Cytotoxicity against human T47D cells assessed as reduction in cell viability after 3 hrs by MTT assay
[7] = system: K562; assay: Cytotoxicity against human K-562 assessed as growth inhibition at 10 uM by NCI protocol relative to control; type: functional; details: read-out: GI; procedure, shortened: as §1
[8] = system: SN12C; assay: Cytotoxicity against human SN12C assessed as growth inhibition at 10 uM by NCI protocol relative to control; type: functional; details: read-out: GI; procedure, shortened: as §2
[9] = system: UACC-257; assay: Cytotoxicity against human UACC-257 assessed as growth inhibition at 10 uM by NCI protocol relative to control; type: functional; details: read-out: GI; procedure, shortened: as §2
[10] = system: RPMI-8226; assay: Cytotoxicity against human RPMI-8226 assessed as growth inhibition at 10 uM by NCI protocol relative to control; type: functional; procedure, shortened: as §1
[11] = system: NCI-H23; assay: Cytotoxicity against human NCI-H23 assessed as growth inhibition at 10 uM by NCI protocol relative to control; type: functional; details: read-out: GI; procedure, shortened: as §1
[12] = system: MDA-MB-231; assay: Cytotoxicity against human MDA-MB-231 assessed as growth inhibition at 10 uM by NCI protocol relative to control; type: functional; details: read-out: GI; procedure, shortened: as §1
[13] = system: NCI-H460; assay: Cytotoxicity against human NCI-H460 assessed as growth inhibition at 10 uM by NCI protocol relative to control; type: functional; details: read-out: GI; procedure, shortened: as §1
[14] = system: HCT-15; assay: Cytotoxicity against human HCT-15 assessed as growth inhibition at 10 uM by NCI protocol relative to control; type: functional; details: read-out: GI; procedure, shortened: as §1
[15] = system: UO-31; assay: Cytotoxicity against human UO31 assessed as growth inhibition at 10 uM by NCI protocol relative to control; type: functional; details: read-out: GI; procedure, shortened: as §2
[16] = system: CAKI-1; assay: Cytotoxicity against human Caki1 assessed as growth inhibition at 10 uM by NCI protocol relative to control; type: functional; details: read-out: GI; procedure, shortened: as §1
[17] = system: OVCAR-8; assay: Cytotoxicity against human OVCAR-8 assessed as growth inhibition at 10 uM by NCI protocol relative to control; type: functional; details: read-out: GI; procedure, shortened: as §1
[18] = system: MDA-MB-468; assay: Cytotoxicity against human MDA-MB-468 assessed as growth inhibition at 10 uM by NCI protocol relative to control; type: functional; details: read-out: GI; procedure, shortened: as §1
[19] = system: MDA-MB-435; assay: Cytotoxicity against human MDA-MB-435 assessed as growth inhibition at 10 uM by NCI protocol relative to control; type: functional, cell-based; procedure, shortened: as §1
[20] = system: HL-60; assay: Cytotoxicity against human HL60 assessed as growth inhibition at 10 uM by NCI protocol relative to control; type: functional; details: read-out: GI; procedure, shortened: as §1
[21] = system: IGROV-1; assay: Cytotoxicity against human IGROVI assessed as growth inhibition at 10 uM by NCI protocol relative to control; type: functional; details: read-out: GI; procedure, shortened: as §1
[22] = system: NCI-H522; assay: Cytotoxicity against human NCI-H522 assessed as growth inhibition at 10 uM by NCI protocol relative to control; type: functional; details: read-out: GI; procedure, shortened: as §1
[23] = system: UACC-62; assay: Cytotoxicity against human UACC-62 assessed as growth inhibition at 10 uM by NCI protocol relative to control; type: functional; details: read-out: GI; procedure, shortened: as §2
[24] = system: SR; assay: Cytotoxicity against human SR assessed as growth inhibition at 10 uM by NCI protocol relative to control; type: functional; details: read-out: GI; procedure, shortened: as §2
[25] = system: BT-549; assay: Cytotoxicity against human BT-549 assessed as growth inhibition at 10 uM by NCI protocol relative to control; type: functional; details: read-out: GI; procedure, shortened: as §1
[26] = system: T47D; assay: Cytotoxicity against human T-47D assessed as growth inhibition at 10 uM by NCI protocol relative to control; type: functional; details: read-out: GI; procedure, shortened: as §2
[27] = system: M14; assay: Cytotoxicity against human M14 assessed as growth inhibition at 10 uM by NCI protocol relative to control; type: functional; details: read-out: GI; procedure, shortened: as §1
[28] = system: ACHN; assay: Cytotoxicity against human ACHN assessed as growth inhibition at 10 uM by NCI protocol relative to control; type: functional; details: read-out: GI; procedure, shortened: as §1
[29] = system: OVCAR-5; assay: Cytotoxicity against human OVCAR-5 assessed as growth inhibition at 10 uM by NCI protocol relative to control; type: functional, cell-based; procedure, shortened: as §1
[30] = system: HCT-116; assay: Cytotoxicity against human HCT-116 assessed as growth inhibition at 10 uM by NCI protocol relative to control; type: functional; details: read-out: GI; procedure, shortened: as §1
[31] = system: A498; assay: Cytotoxicity against human A498 assessed as growth inhibition at 10 uM by NCI protocol relative to control; type: functional; details: read-out: GI; procedure, shortened: as §1
[32] = system: MCF7; assay: Cytotoxicity against human MCF7 assessed as growth inhibition at 10 uM by NCI protocol relative to control; type: functional; details: read-out: GI; procedure, shortened: as §1
[33] = system: EKVX; assay: Cytotoxicity against human EKVX assessed as growth inhibition at 10 uM by NCI protocol relative to control; type: functional; details: read-out: GI; procedure, shortened: as §1
[34] = system: PC-3; assay: Cytotoxicity against human PC3 assessed as growth inhibition at 10 uM by NCI protocol relative to control; type: functional; details: read-out: GI; procedure, shortened: as §1
[35] = system: LOX IMVI; assay: Cytotoxicity against human LOX IMVI assessed as growth inhibition at 10 uM by NCI protocol relative to control; type: functional; details: read-out: GI; procedure, shortened: as §1
[36] = system: HOP-62; assay: Cytotoxicity against human HOP-62 assessed as growth inhibition at 10 uM by NCI protocol relative to control; type: functional; details: read-out: GI; procedure, shortened: as §1
[37] = system: MOLT-4; assay: Cytotoxicity against human MOLT-4 assessed as growth inhibition at 10 uM by NCI protocol relative to control; type: functional; details: read-out: GI; procedure, shortened: as §1
[38] = system: SK-MEL-5; assay: Cytotoxicity against human SK-MEL-5 assessed as growth inhibition at 10 uM by NCI protocol relative to control; type: functional; details: read-out: GI; procedure, shortened: as §1
[39] = system: A549; assay: Cytotoxicity against human A549 assessed as growth inhibition at 10 uM by NCI protocol relative to control; type: functional; details: read-out: GI; procedure, shortened: as §1
[40] = system: NCI-H226; assay: Cytotoxicity against human NCI-H226 assessed as growth inhibition at 10 uM by NCI protocol relative to control; type: functional; details: read-out: GI; procedure, shortened: as §1
[41] = system: OVCAR-3; assay: Cytotoxicity against human OVCAR-3 assessed as growth inhibition at 10 uM by NCI protocol relative to control; type: functional; details: read-out: GI; procedure, shortened: as §1
[42] = system: SF-268; assay: Cytotoxicity against human SF-268 assessed as growth inhibition at 10 uM by NCI protocol relative to control; type: functional; details: read-out: GI; procedure, shortened: as §1

Question: With `COc1ccc(-c2csc(NC(=O)CN3CCN(c4cc(=O)n(-c5ccccc5)c5ccccc45)CC3)n2)cc1` as the compound, how does the inhibition of growth at 10 µM [1] read?
Answer: 70.4%

Question: And the inhibition of growth at 10 µM [2]?
Answer: 24.9%

Question: And the inhibition of growth at 10 µM [3]?
Answer: 12.6%

Question: And the inhibition of growth at 10 µM [4]?
Answer: 24.2%

Question: And the inhibition of growth at 10 µM [5]?
Answer: 22.9%

Question: What about the IC50 [6] of the same compound?
Answer: 8.11 µM

Question: What about the inhibition of growth at 10 µM [7] of the same compound?
Answer: 56.4%

Question: What about the inhibition of growth at 10 µM [8] of the same compound?
Answer: 16%

Question: What about the inhibition of growth at 10 µM [9] of the same compound?
Answer: 27.8%

Question: What about the “growth inhibition (GI)” value [10] of the same compound?
Answer: inactive

Question: What about the inhibition of growth at 10 µM [11] of the same compound?
Answer: 35.7%

Question: And the inhibition of growth at 10 µM [12]?
Answer: 22.4%

Question: What about the inhibition of growth at 10 µM [13] of the same compound?
Answer: 15.9%

Question: What about the inhibition of growth at 10 µM [14] of the same compound?
Answer: 18%

Question: And the inhibition of growth at 10 µM [15]?
Answer: 27.9%

Question: What about the inhibition of growth at 10 µM [16] of the same compound?
Answer: 16.1%

Question: And the inhibition of growth at 10 µM [17]?
Answer: 15.5%

Question: What about the inhibition of growth at 10 µM [18] of the same compound?
Answer: 55.3%

Question: What about the “growth inhibition (GI)” value [19] of the same compound?
Answer: inactive

Question: What about the inhibition of growth at 10 µM [20] of the same compound?
Answer: 30.2%

Question: And the inhibition of growth at 10 µM [21]?
Answer: 21.5%

Question: What about the inhibition of growth at 10 µM [22] of the same compound?
Answer: 30.4%

Question: What about the inhibition of growth at 10 µM [23] of the same compound?
Answer: 31.1%

Question: What about the inhibition of growth at 10 µM [24] of the same compound?
Answer: 11.2%

Question: And the inhibition of growth at 10 µM [25]?
Answer: 19.9%

Question: What about the inhibition of growth at 10 µM [26] of the same compound?
Answer: 60%

Question: And the inhibition of growth at 10 µM [27]?
Answer: 16.1%

Question: And the inhibition of growth at 10 µM [28]?
Answer: 19%

Question: And the “growth inhibition (GI)” value [29]?
Answer: inactive

Question: And the inhibition of growth at 10 µM [30]?
Answer: 28.9%

Question: And the inhibition of growth at 10 µM [31]?
Answer: 13%

Question: What about the inhibition of growth at 10 µM [32] of the same compound?
Answer: 26%

Question: What about the inhibition of growth at 10 µM [33] of the same compound?
Answer: 35.2%

Question: What about the inhibition of growth at 10 µM [34] of the same compound?
Answer: 27.5%

Question: What about the inhibition of growth at 10 µM [35] of the same compound?
Answer: 15%

Question: And the inhibition of growth at 10 µM [36]?
Answer: 12.4%

Question: What about the inhibition of growth at 10 µM [37] of the same compound?
Answer: 53.1%

Question: And the inhibition of growth at 10 µM [38]?
Answer: 53%

Question: And the inhibition of growth at 10 µM [39]?
Answer: 19.7%

Question: What about the inhibition of growth at 10 µM [40] of the same compound?
Answer: 18.7%

Question: What about the inhibition of growth at 10 µM [41] of the same compound?
Answer: 17.1%

Question: What about the inhibition of growth at 10 µM [42] of the same compound?
Answer: 12.4%
